Here are results for 2 compounds from ChEMBL document CHEMBL4261487, “Small structural changes of the imidazopyridine diacylglycerol acyltransferase 2 (DGAT2) inhibitors produce an improved safety profile” (Medchemcomm, 2017).

SMILES strings stand for the structures.

Broadly, the IC50 is the concentration that inhibits the measured activity by half. The fraction unbound is free concentration divided by total concentration. As usually defined, the half-life is the time in which the quantity being followed falls by half. Usually clearance stands for the rate of elimination divided by the concentration.

For data set [1], the target named is T1, Diacylglycerol O-acyltransferase 2 (Rattus norvegicus, UniProt Q5FVP8).
T1 sequence (Q5FVP8 whole entry): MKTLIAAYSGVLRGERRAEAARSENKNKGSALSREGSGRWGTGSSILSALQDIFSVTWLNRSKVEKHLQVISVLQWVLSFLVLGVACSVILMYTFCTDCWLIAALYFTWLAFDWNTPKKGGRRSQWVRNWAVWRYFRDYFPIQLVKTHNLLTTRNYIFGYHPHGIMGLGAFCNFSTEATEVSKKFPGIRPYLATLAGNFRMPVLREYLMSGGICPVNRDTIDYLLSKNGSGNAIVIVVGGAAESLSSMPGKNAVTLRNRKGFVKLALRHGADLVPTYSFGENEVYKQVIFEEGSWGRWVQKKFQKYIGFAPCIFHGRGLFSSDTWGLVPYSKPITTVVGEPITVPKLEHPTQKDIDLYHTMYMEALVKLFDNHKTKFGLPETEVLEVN
As to the kind of experiment: Inhibition of rat DGAT2.

For data set [2], the target named is T2, Diacylglycerol O-acyltransferase 1 (Homo sapiens, UniProt O75907).
T2 sequence (O75907 whole entry): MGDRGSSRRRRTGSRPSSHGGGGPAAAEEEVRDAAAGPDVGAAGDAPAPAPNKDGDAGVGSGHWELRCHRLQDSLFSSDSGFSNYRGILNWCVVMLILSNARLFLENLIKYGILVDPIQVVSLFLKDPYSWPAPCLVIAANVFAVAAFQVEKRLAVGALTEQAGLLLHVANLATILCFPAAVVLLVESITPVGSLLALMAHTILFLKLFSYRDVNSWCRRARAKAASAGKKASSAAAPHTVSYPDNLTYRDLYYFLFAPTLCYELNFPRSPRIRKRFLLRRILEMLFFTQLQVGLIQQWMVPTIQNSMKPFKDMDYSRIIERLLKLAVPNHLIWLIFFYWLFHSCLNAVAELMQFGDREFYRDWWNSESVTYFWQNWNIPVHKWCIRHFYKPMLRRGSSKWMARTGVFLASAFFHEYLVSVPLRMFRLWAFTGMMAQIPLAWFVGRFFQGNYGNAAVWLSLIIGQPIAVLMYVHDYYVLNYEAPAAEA
As to the kind of experiment: Inhibition of DGAT1 (unknown origin).

Data set [3] can be described thus: Apparent intrinsic clearance in human hepatocytes assessed per million cells. It counts as ADME, cell-based, Hepatocyte.
Data set [4] can be described thus: Fraction unbound in dog plasma. The data set is classed as ADME, cell-free, Canis lupus familiaris.
A short description of data set [5]: Half life in beagle dog at 1 mg/kg, iv. As to conditions: in vivo. It counts as ADME, organism-based, Canis lupus familiaris.
Data set [6] in a line: Plasma clearance in beagle dog at 1 mg/kg, iv. It counts as ADME, organism-based, Canis lupus familiaris.
Data set [7] can be described thus: Volume of distribution at steady state in beagle dog at 1 mg/kg, iv. The following applies: in vivo, read-out: Vdss. The data set is classed as ADME, organism-based, Canis lupus familiaris. A digest of the protocol: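 Male Beagle dogs, single iv dose, crystalline form of compound; value is the mean of two experiments.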
Data set [8] concerns Rattus norvegicus. As to the kind of experiment: In vivo DGAT2 inhibition in po dosed sucrose-fed rat assessed as decrease in plasma triglyceride levels after 2 hrs. It counts as functional, organism-based. The method, boiled down:
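Rats fed a high-sucrose diet, single oral dose of test article or vehicle; plasma TG measured in tail-vein blood 2 h post dose; n = 7–8 per group; results as percent change from vehicle group, one-way ANOVA with Dunnett's test.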

The nature of data set [9]: Ratio of Cmax in beagle dog at 10 mg/kg, po qd administered for 1 month to IC50 for in vitro inhibition of dog DGAT2. It counts as organism-based, Canis lupus familiaris. The following applies: in vivo. The method, boiled down: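 One-month toxicity study in Beagle dogs with N = 2/sex/dose. Plasma exposure at each dose level was referenced to the dog DGAT2 enzymatic IC50, reported as the geometric mean of at least three replicates.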

The subject of data set [10] is Canis familiaris. As to the kind of experiment: Unbound AUC in beagle dog at 30 mg/kg, po qd administered for 1 month. As to conditions: in vivo. The data set is classed as ADME, organism-based, Canis lupus familiaris. A digest of the protocol: (§1)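 Beagle dogs were dosed orally once daily in a 14-day exploratory study or 1-month toxicity studies. Steady-state systemic exposure over the 24 h dosing interval is reported as the mean of male and female values combined.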

Data set [11] relates to Canis familiaris. As to the kind of experiment: Toxicity in telemetered beagle dog assessed as increase in systolic pressure at 50 mg/kg administered via oral gavage measured during 4 hrs of post dosing. It counts as organism-based, Canis lupus familiaris. As to conditions: in vivo.
The subject of data set [12] is Rattus norvegicus. As to the kind of experiment: Unbound AUC in Wistar Han IGS rat at 100 mg/kg, po qd administered for 14 days. It counts as ADME, organism-based. The following applies: in vivo, 336 h. A digest of the protocol: (§2)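 Wistar Han rats were dosed orally once daily for 14 days (exploratory, 5/sex/dose) or 1 month (toxicity, 10/sex/dose). Toxicokinetic satellite animals (3–4/sex/dose) were used, and steady-state systemic exposure is given as the mean of male and female values combined.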

For data set [13], the system named is Rattus norvegicus. As to the kind of experiment: Toxicity in Wistar Han IGS rat at 10 mg/kg, po qd administered for 14 days. It counts as organism-based. As to conditions: in vivo, 336 h. The method, boiled down: (§3)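 Wistar Han rats, daily oral dosing for 14 days (5/sex/dose) or 1 month (10/sex/dose); microscopic findings reported as incidence by sex, plus organ weights.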

In data set [14] the test system is Rattus norvegicus. As to the kind of experiment: Toxicity in Wistar Han IGS rat at 100 mg/kg, po qd administered for 14 days. The data set is classed as organism-based. The following applies: in vivo, 336 h. The method, boiled down:
as §3

In data set [15] the test system is Rattus norvegicus. As to the kind of experiment: Unbound Cmax in Wistar Han IGS rat at 60 mg/kg, po qd administered for 1 month. The data set is classed as ADME, organism-based. The following applies: in vivo. The method, boiled down:
as §2

Data set [16] concerns Rattus norvegicus. As to the kind of experiment: Unbound AUC in Wistar Han IGS rat at 30 mg/kg, po qd administered for 1 month. The data set is classed as ADME, organism-based. The following applies: in vivo. A digest of the protocol: as §2
Data set [17] deals with Canis familiaris. As to the kind of experiment: Unbound AUC in beagle dog at 300 mg/kg, po qd administered for 14 days. It counts as ADME, organism-based, Canis lupus familiaris. As to conditions: in vivo, 336 h. A digest of the protocol:
as §1

For data set [18], the system named is Canis familiaris. As to the kind of experiment: Toxicity in beagle dog at 75 mg/kg, po qd administered for 14 days. It counts as organism-based, Canis lupus familiaris. As to conditions: in vivo, 336 h.
For data set [19], the system named is Canis familiaris. As to the kind of experiment: Toxicity in beagle dog assessed as unscheduled death at 300 mg/kg, po qd administered for 14 days. It counts as organism-based, Canis lupus familiaris. The following applies: in vivo, 336 h.
In data set [20] the test system is Canis familiaris. As to the kind of experiment: Toxicity in telemetered beagle dog assessed as change in ECG intervals at 5 mg/kg administered via oral gavage measured over 24 hrs. It counts as organism-based, Canis lupus familiaris. The following applies: in vivo.
Data set [21] relates to Canis familiaris. As to the kind of experiment: Unbound Cmax in beagle dog at 5 mg/kg, po qd administered for 1 month. The following applies: in vivo. The data set is classed as ADME, organism-based, Canis lupus familiaris. A digest of the protocol:
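One-month dog toxicity study with once-daily oral dosing. Toxicity groups were 2/sex/dose, and unbound peak exposure was taken from toxicokinetic sampling.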

Data set [22] relates to Canis familiaris. As to the kind of experiment: Toxicity in beagle dog assessed as prolongation of QTc interval at 100 to 150 mg/kg, po qd administered for 25 days. The data set is classed as organism-based, Canis lupus familiaris. As to conditions: in vivo, 600 h.
Data set [23] concerns Rattus norvegicus. As to the kind of experiment: In vivo inhibition of DGAT2 in Wistar Han IGS rat assessed as coverage of in vitro IC50 for rat DGAT2 at 10 mg/kg, po qd administered for 14 days. Details: scale not given: the % may be the effect or the level left. It counts as functional. The method, boiled down: (§4)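 Wistar Han rats, once-daily oral dosing for 14 days (exploratory, 5/sex/dose) or 1 month (10/sex/dose); toxicokinetics in 3–4/sex/dose with sexes combined; coverage is the average % above rat DGAT2 IC50 at steady state over the 24 h dosing interval.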

Data set [24] has as its system Rattus norvegicus. As to the kind of experiment: In vivo inhibition of DGAT2 in Wistar Han IGS rat assessed as coverage of in vitro IC50 for rat DGAT2 at 500 mg/kg, po qd administered for 14 days. The data set is classed as functional. Details: scale not given: the % may be the effect or the level left. The method, boiled down:
as §4

In data set [25] the test system is Canis familiaris. As to the kind of experiment: In vivo inhibition of DGAT2 in beagle dog assessed as coverage of in vitro IC50 for dog DGAT2 at 5 mg/kg, po qd administered for 1 month. The data set is classed as functional, Canis lupus familiaris. Details: scale not given: the % may be the effect or the level left. The method, boiled down: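 Beagle dogs, once-daily oral dosing for 14 days or 1 month; systemic exposure with sexes combined; coverage is the average % above dog DGAT2 IC50 at steady state over the 24 h dosing interval.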

In data set [26] the test system is Canis familiaris. As to the kind of experiment: Unbound Cmax in telemetered beagle dog at 75 mg/kg administered via oral gavage measured over 24 hrs. The data set is classed as ADME, organism-based, Canis lupus familiaris. As to conditions: in vivo. The method, boiled down: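 Telemetered Beagle dogs given oral doses, with blood pressure and heart rate monitored after dosing alongside plasma exposure.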

Data set [27] has as its system Canis familiaris. As to the kind of experiment: Toxicity in telemetered beagle dog assessed as increase in systolic pressure at 25 mg/kg administered via oral gavage measured over 24 hrs. The data set is classed as organism-based, Canis lupus familiaris. As to conditions: in vivo.

With `C[C@@H](c1nc2ccc(N3CCC[C@@H](C(=O)N4CCCC4)C3)nc2[nH]1)n1cc(Cl)cn1`, the IC50 in [1] was 155 nM; in data set [2], greater than 50000 nM. In data set [3], the “CLH(app)” value is 16.1 µL/min. In data set [4], this compound registered a fraction unbound of 0.12. This compound also showed a half-life in data set [5] of 3.2 h. Also, the clearance in data set [6] came to 4 mL/min/kg. For the same compound, the Vd in [7] stood at 0.54 L/kg. The inhibition entry in the data set on Rattus norvegicus [8] is “Dose-dependent effect”. In [9], the Ratio is on record as 31. The fAUC with Canis familiaris [10] was 9530 ng·h/mL. Further, the Activity in the data set on Canis familiaris [11] is given as 5 mmHg.
Regarding `CS(=O)(=O)O.O=C([C@@H]1CCCN(c2ccc3nc(C4(n5cc(Cl)cn5)CC4)[nH]c3n2)C1)N1CCCC1`, the results for the fAUC with Rattus norvegicus [12], with Rattus norvegicus [16] and with Canis familiaris [17] were 25600 ng·h/mL, 4630 ng·h/mL and 78300 ng·h/mL, respectively. Further, the Activity entry is on record as “Non-Toxic” with Rattus norvegicus [13]; “Non-Toxic” in the data set with Rattus norvegicus [14]; “Non-Toxic” with Canis familiaris [18]; “Toxic” in the data set on Canis familiaris [19]; “Non-Toxic” with Canis familiaris [20]; “Toxic” in the data set with Canis familiaris [22]. Besides, the Activity is 75% in the data set on Rattus norvegicus [23], greater than 99% in the data set on Rattus norvegicus [24], 87% in the data set with Canis familiaris [25] and 5 mmHg in the data set with Canis familiaris [27]. In addition, the figures for the fCmax in the data set on Rattus norvegicus [15], in the data set with Canis familiaris [21] and with Canis familiaris [26] were 5.47 µM, 1010 nM and 7.51 µM, respectively.
